Reference: ChEMBL document CHEMBL1909507, “Substituted phenyl 4-(2-oxoimidazolidin-1-yl)benzenesulfonamides as antimitotics. Antiproliferative, antiangiogenic and antitumoral activity, and quantitative structure-activity relationships” (Eur J Med Chem, 2011)
The source made the active and inactive calls. The rule behind the calls is not given here.

Tests used:
[1] = tested on: HT-29; assay: Antiproliferative activity against human HT-29 cells after 48 hrs by SRB assay; type: functional, cell-based; conditions: HT-29, 48 h
Procedure, shortened: (§1)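 Adherent cells were seeded per line (e.g. HT-29 5000, M21 3500, MCF7 7500, CHO and CHO-VV 3-2 and CHO-TAX 5-6 1000 cells/well) and grown 24 h at 37 °C, 5% CO₂. DMSO-solubilized drug was diluted in medium and added at 1000–0.98 nM for 48 h. Cells were fixed with cold 10% TCA and stained with 0.1% sulforhodamine B, with absorbance read at 530–565 nm.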

[2] = tested on: M21; assay: Antiproliferative activity against human M21 cells after 48 hrs by SRB assay; type: functional, cell-based; conditions: M21, 48 h; procedure, shortened: as §1
[3] = tested on: MCF7; assay: Antiproliferative activity against human MCF7 cells after 48 hrs by SRB assay; type: functional, cell-based; conditions: MCF7, 48 h; procedure, shortened: as §1
[4] = tested on: CHO-TAX 5-6; assay: Ratio of IC50 for paclitaxel-resistant CHO-TAX 5-6 cells to IC50 for CHO cells; type: functional, Cricetulus griseus
Procedure, shortened: (§2)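 Each ratio is the IC50 in the resistant line divided by the IC50 in its parental line (CHO for CHO-TAX 5-6 and CHO-VV 3-2; CEM for CEM-VLB).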

[5] = tested on: CHO-VV 3-2; assay: Antiproliferative activity against colchicine and vinblastine-resistant CHO-VV 3-2 cells after 48 hrs by SRB assay; type: functional, cell-based; conditions: Cricetulus griseus, CHO-VV 3-2, 48 h; procedure, shortened: as §1
[6] = tested on: CHO-VV 3-2; assay: Ratio of IC50 for colchicine and vinblastine-resistant CHO-VV 3-2 cells to IC50 for CHO cells; type: functional, Cricetulus griseus; procedure, shortened: as §2
[7] = Antiproliferative activity against human multidrug-resistant CEM/VLB cells after 48 hrs by SRB assay; type: functional
[8] = tested on: CCRF-CEM; assay: Ratio of IC50 for human multidrug-resistant CEM/VLB cells to IC50 for human CEM cells; type: functional; procedure, shortened: as §2
[9] = tested on: M21; assay: Cell cycle arrest in human M21 cells assessed as accumulation at G0/G1 phase at 5 times IC50 after 24 hrs using propidium iodide staining by flow cytometric analysis (reference value: 61%); type: functional
Procedure, shortened: (§3)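 Cells were trypsinized, fixed in ice-cold ethanol, treated with RNase, and stained with propidium iodide (1 mg/mL stock) for 1 h on ice. Cell-cycle distribution was measured by flow cytometry.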

[10] = tested on: M21; assay: Cell cycle arrest in human M21 cells assessed as accumulation at S phase at 5 times IC50 after 24 hrs using propidium iodide staining by flow cytometric analysis (reference value: 30%); type: functional; procedure, shortened: as §3
[11] = tested on: M21; assay: Cell cycle arrest in human M21 cells assessed as accumulation at G2/M phase at 5 times IC50 after 24 hrs using propidium iodide staining by flow cytometric analysis (reference value: 9%); type: functional; procedure, shortened: as §3
[12] = tested on: MDA-MB-231; assay: Displacement of N,N'-ethylenebis(iodoacetamide) from beta-tubulin colchicine-binding site in human MDA-MB-231 cells at 1000 times IC50 preincubated for 2 hrs before N,N'-ethylenebis(iodoacetamide) addition measured after 1.5 hrs by chemiluminescence assay; type: cell-based
Procedure, shortened: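 EBI (100, final) was added for 1.5 h at 37 °C with drug present; control was 0.5% DMSO. Sonicated lysates (20 µg protein) were run on 10% SDS-PAGE and blotted with anti-β-tubulin TUB 2.1. The β-tubulin–EBI adduct was scored by ECL.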

[13] = tested on: M21; assay: Disruption of cytoskeleton microtubule structure of human M21 cells at 5 times IC50 after 16 hrs by indirect immunofluorescence assay; type: functional, cell-based
Procedure, shortened: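 Cells were fixed in 3.7% formaldehyde, permeabilized with saponin, and stained with anti-β-tubulin TUB 2.1, Alexa-488 anti-mouse secondary and DAPI. Fluorescence microscopy was used for imaging.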

[14] = Toxicity against fertilized chicken embryo assessed as mortality at 3 ug, iv by CAM assay; type: organism-based, Gallus gallus; conditions: in vivo, read-out: Activity
Procedure, shortened: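 HT-1080 fibrosarcoma cells (3.5 × 10⁵ cells/egg) grafted onto the chorioallantoic membrane of fertilized chicken eggs (10 days preincubation). On day 11, drug in DMSO diluted into excipient (ethanol:cremophor:PBS 6.25:6.25:87.5) given iv at 3 µg per egg. Chick mortality recorded over 7-day tumor growth period. Untreated eggs as negative controls and for normalization. Cumulative results from two independent experiments, 10–12 eggs each.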

[15] = tested on: HT-1080; assay: Antitumor activity against human HT1080 cells xenografted in chicken chorioallantoic membrane assessed as inhibition of tumor growth at 3 ug, iv measured on day 17 by CAM assay; type: functional
Procedure, shortened: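 Fertilized chicken eggs were incubated 10 days, then 3.5 × 10⁵ HT-1080 cells/egg were applied to the exposed chorioallantoic membrane. On day 11, drug was given iv in DMSO diluted in excipient (ethanol:cremophor:PBS 6.25:6.25:87.5). Read-out was tumor wet weight as % of untreated eggs, plus chick mortality. Data were pooled from two independent experiments of 10–12 eggs each.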

[16] = tested on: K562; assay: Antiproliferative activity against human K562 after 48 hrs by SRB assay; type: functional, cell-based; conditions: K562, 48 h
[17] = tested on: L1210; assay: Antiproliferative activity against mouse L1210 after 48 hrs by SRB assay; type: functional, cell-based; conditions: L1210, 48 h
[18] = tested on: DU-145; assay: Antiproliferative activity against human DU145 after 48 hrs by SRB assay; type: functional, cell-based; conditions: DU-145, 48 h
[19] = tested on: HT-1080; assay: Antiproliferative activity against human HT1080 after 48 hrs by SRB assay; type: functional, cell-based; conditions: HT-1080, 48 h; procedure, shortened: as §1
[20] = tested on: MDA-MB-231; assay: Antiproliferative activity against human MDA-MB-231 after 48 hrs by SRB assay; type: functional, cell-based; conditions: MDA-MB-231, 48 h
[21] = tested on: SK-OV-3; assay: Antiproliferative activity against human SKOV3 after 48 hrs by SRB assay; type: functional, cell-based; conditions: SK-OV-3, 48 h; procedure, shortened: as §1
[22] = tested on: CCRF-CEM; assay: Antiproliferative activity against human CEM after 48 hrs by SRB assay; type: functional, cell-based
[23] = tested on: CHO-TAX 5-6; assay: Antiproliferative activity against paclitaxel-resistant CHO-TAX 5-6 cells after 48 hrs by SRB assay; type: functional, cell-based; conditions: Cricetulus griseus, CHO-TAX 5-6, 48 h; procedure, shortened: as §1
[24] = Antiproliferative activity against mouse B16F0 after 48 hrs by SRB assay
[25] = Antiproliferative activity against mouse P388D1 after 48 hrs by SRB assay; conditions: P388D1, 48 h
[26] = tested on: CHO; assay: Antiproliferative activity against Chinese hamster CHO after 48 hrs by SRB assay; conditions: Cricetulus griseus

In the case of `O=C1NCCN1c1ccc(S(=O)(=O)Nc2ccc(Cl)cc2)cc1`, the IC50 [1] is reported as 220 nM, the IC50 [2] is reported as 90 nM and the IC50 [3] is reported as 170 nM.
In the case of `CCc1cccc(NS(=O)(=O)c2ccc(N3CCNC3=O)cc2)c1`, the “Ratio IC50” value [4] is reported as 0.61, the IC50 [5] is reported as 250 nM and the “Ratio IC50” value [6] is reported as 1.1. The IC50 [7] was 450 nM, the “Ratio IC50” value [8] was 2.3 and the Activity [9] was 0%. The Activity [10] was 5%, the Activity [11] was 95% and the Activity [12] was “Active”. For the same compound, the Activity [13] was “Active”, the mortality [14] was 11% and the “growth inhibition (GI)” value [15] was 45%. It also gave an IC50 [1] of 110 nM, an IC50 [2] of 82 nM and an IC50 [3] of 130 nM. It also gave an IC50 [16] of 230 nM, an IC50 [17] of 200 nM and an IC50 [18] of 730 nM. It also gave an IC50 [19] of 200 nM, an IC50 [20] of 1410 nM and an IC50 [21] of 230 nM. For the same compound, the IC50 [22] was 200 nM, the IC50 [23] was 140 nM and the IC50 [24] was 270 nM. It also gave an IC50 [25] of 250 nM and an IC50 [26] of 230 nM.
With `CCCCCCOc1ccc(NS(=O)(=O)c2ccc(N3CCNC3=O)cc2)cc1` the IC50 [1] was > 1000 nM, the IC50 [2] was > 1000 nM and the IC50 [3] was > 1000 nM.
In the case of `CCC(C)c1ccc(NS(=O)(=O)c2ccc(N3CCNC3=O)cc2)cc1` (configuration not stated), the IC50 [1] is reported as > 1000 nM, the IC50 [2] is reported as > 1000 nM and the IC50 [3] is reported as > 1000 nM.
In the case of `CC(=O)O[C@H]1C(=O)[C@@]2(C)[C@H]([C@H](OC(=O)c3ccccc3)[C@]3(O)C[C@H](OC(=O)[C@H](O)[C@@H](NC(=O)c4ccccc4)c4ccccc4)C(C)=C1C3(C)C)[C@]1(OC(C)=O)CO[C@@H]1C[C@@H]2O` [PACLITAXEL], the IC50 [24] is reported as 28 nM and the IC50 [25] is reported as 35 nM.
In the case of `O=C1NCCN1c1ccc(S(=O)(=O)Nc2ccc(Br)cc2)cc1`, the IC50 [1] is reported as 300 nM, the IC50 [2] is reported as 130 nM and the IC50 [3] is reported as 240 nM.
Compound `O=C1NCCN1c1ccc(S(=O)(=O)Nc2ccc3c(c2)CCC3)cc1` has an IC50 [1] of 190 nM, an IC50 [2] of 130 nM and an IC50 [3] of 240 nM.
For `CCCCCCCc1ccc(NS(=O)(=O)c2ccc(N3CCNC3=O)cc2)cc1`, the IC50 [1] was > 1000 nM, the IC50 [2] was > 1000 nM and the IC50 [3] was > 1000 nM.
Compound `O=C1NCCN1c1ccc(S(=O)(=O)Nc2ccc(F)c(F)c2)cc1` has an IC50 [1] of 350 nM, an IC50 [2] of 220 nM and an IC50 [3] of 620 nM.
For `CC[C@]1(O)C[C@@H]2CN(CCc3c([nH]c4ccccc34)[C@@](C(=O)OC)(c3cc4c(cc3OC)N(C)[C@H]3[C@@](O)(C(=O)OC)[C@H](OC(C)=O)[C@]5(CC)C=CCN6CC[C@]43[C@@H]65)C2)C1` [VINBLASTINE], the “Ratio IC50” value [4] was 0.41, the “Ratio IC50” value [6] was 3.9 and the IC50 [7] was 600 nM. For the same compound, the “Ratio IC50” value [8] was 1579, the IC50 [24] was 0.099 nM and the IC50 [25] was 1.8 nM.
For `O=C1NCCN1c1ccc(S(=O)(=O)Nc2ccc(F)cc2)cc1`, the IC50 [1] was 370 nM, the IC50 [2] was 230 nM and the IC50 [3] was 690 nM.
`O=C1NCCN1c1ccc(S(=O)(=O)Nc2cccc(Oc3ccccc3)c2)cc1` showed an IC50 [1] of 200 nM, an IC50 [2] of 83 nM and an IC50 [3] of 220 nM.
For `COc1cc2c(c(OC)c1OC)-c1ccc(OC)c(=O)cc1[C@@H](NC(C)=O)CC2` [COLCHICINE], the IC50 [7] was 360 nM, the IC50 [24] was 13 nM and the IC50 [25] was 28 nM.
Work on `Cc1ccc(NS(=O)(=O)c2ccc(N3CCNC3=O)cc2)cc1` yielded an IC50 [1] of 480 nM, an IC50 [2] of 260 nM and an IC50 [3] of 610 nM.
Compound `O=C1NCCN1c1ccc(S(=O)(=O)Nc2ccc(I)cc2)cc1` has an IC50 [1] of 650 nM, an IC50 [2] of 260 nM and an IC50 [3] of 600 nM.
For `O=C(CI)NCCNC(=O)CI`, the Activity [12] was “inactive”.
Work on `O=C1NCCN1c1ccc(S(=O)(=O)Nc2ccccc2)cc1` yielded an IC50 [1] of 280 nM, an IC50 [2] of 200 nM and an IC50 [3] of 470 nM.
`Cc1cccc(NS(=O)(=O)c2ccc(N3CCNC3=O)cc2)c1C` gave an IC50 [1] of 190 nM, an IC50 [2] of 110 nM and an IC50 [3] of 230 nM.
